Experimental data from ChEMBL document CHEMBL1130202, “Biologically active heteroarotinoids exhibiting anticancer activity and decreased toxicity” (J Med Chem, 1997).
Calls of active or inactive are those of the source. The rule behind the calls is not given here.

Tests used:
Mus musculus [1] = organism: Mus musculus; assay: Mortality rate in mice in low dose; format: functional
Summary of the method: (§1)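 Male B6D2F1 mice given compound daily by gavage in corn oil at the stated dose levels, with corn oil vehicle controls. Deaths counted as animals found dead or sacrificed moribund, with day(s) of death recorded. Heteroarotinoid groups ran to day 65 and low-dose reference groups to day 25.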

Mus musculus [2] = organism: Mus musculus; assay: Fracture incidence in mouse at mid dose 2; 4/8
Mus musculus [3] = organism: Mus musculus; assay: Enlarged spleen in Gross pathological observations in mice with hypervitaminosis A at mid dose 1 with gross observations/total number of mice in group; 1/16; format: functional, organism-based
Mus musculus [4] = organism: Mus musculus; assay: Alopecia in mice observed at mid dose 2 with Hypervitaminosis; 3/16; format: functional, organism-based
Mus musculus [5] = organism: Mus musculus; assay: Enlarged lymph in gross pathological observations in mice with hypervitaminosis A at mid dose 2 with gross observations/total number of mice in group; 1/16; format: functional, organism-based
Mus musculus [6] = organism: Mus musculus; assay: Avoiding pressure on limbs in mice at high dose with Hypervitaminosis; 4/16; format: functional, organism-based; settings: Limb
Mus musculus [7] = organism: Mus musculus; assay: Skin scaling in mice at mid dose 1 with Hypervitaminosis; 0/16; format: functional, organism-based
Mus musculus [8] = organism: Mus musculus; assay: Mortality rate in mice in mid dose 1; format: functional; summary of the method: as §1
Mus musculus [9] = organism: Mus musculus; assay: Alopecia in mice observed at mid dose 1 with Hypervitaminosis; 2/16; format: functional, organism-based
Mus musculus [10] = assay: Effect of compound on adrenal to body weight ratios in mice at 0.8 mg/kg/day dose; all the animals died by day 65; format: functional, organism-based
Mus musculus [11] = assay: Effect of compound on right testicle to body weight ratios in mice at 0.01 mg/kg/day dose on day 25; format: functional, organism-based
Mus musculus [12] = assay: Alopecia observed at 0.8 mg/kg/day dose in mice with hypervitaminosis; 3/16; format: functional, organism-based
Mus musculus [13] = assay: Effect of compound on Spleen to body weight ratios in mice at 0.2 mg/kg/day dose on day 65; dead by day 65; format: functional, organism-based
Summary of the method: (§2)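 Male B6D2F1 mice dosed daily by gavage with compound in corn oil; vehicle 1 (corn oil) controls run to termination on day 65. Low, mid 1, mid 2 and high dose groups, with dosage increases partway through the study. Organ-to-body weight ratios (×1000) taken at necropsy on day 65, reported as mean ± SD for 4 to 8 animals and as % difference from vehicle.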

Mus musculus [14] = assay: Effect of compound on Spleen to body weight ratios in mice at 0.4 mg/kg/day dose on day 65; dead by day 65; format: functional, organism-based; summary of the method: as §2
Mus musculus [15] = assay: Effect of compound on adrenal to body weight ratios in mice at 0.4 mg/kg/day dose; all the animals died by day 65; format: functional, organism-based
Mus musculus [16] = assay: Effect of compound on adrenal to body weight ratios in mice at 0.1 mg/kg/day dose; all the animals died by day 65; format: functional, organism-based
Mus musculus [17] = assay: Average number of fractures per mouse at 0.01 mg/kg/day
Mus musculus [18] = assay: Effects of retinoids on thymus to body weight ratios in mice at 0.05 mg/kg/day dose
Mus musculus [19] = assay: Enlarged spleen in Enlarged spleen in Gross pathological observations with hypervitaminosis A in mice at 0.2 mg/kg/day dose with gross observations/total number of animals in group; 0/16; format: functional, organism-based
Mus musculus [20] = assay: Enlarged spleen in Gross pathological observations with hypervitaminosis A in mice at 0.1 mg/kg/day dose with gross observations/total number of animals in group; 4/16; format: functional, organism-based
Mus musculus [21] = assay: Average number of fractures per mouse at 0.05 mg/kg/day
Mus musculus [22] = assay: Avoiding pressure on limbs at 0.2 mg/kg/day dose in mice with hypervitaminosis; 0/16; format: functional, organism-based; settings: Limb
Mus musculus [23] = assay: Effect of compound on thymus to body weight ratios in mice at 0.1 mg/kg/day dose; all the animals died by day 65; format: functional, organism-based
Summary of the method: (§3)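 Male B6D2F1 mice were dosed daily by gavage in corn oil, with TTNPB given at 0.1–0.8 or 0.01/0.05 mg/kg/day. Thymus-to-body weight ratio (×1000) was taken at necropsy on day 65 against vehicle 1, or on day 25 for the 0.01/0.05 groups against vehicle 2. Mean ± SD of 4–8 animals, reported as % difference from vehicle.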

Mus musculus [24] = organism: Mus musculus; assay: Skin scaling in mice at high dose with Hypervitaminosis; 0/16; format: functional, organism-based
Mus musculus [25] = organism: Mus musculus; assay: Alopecia in mice observed at mid dose 2 with Hypervitaminosis; 1/16; format: functional, organism-based
Mus musculus [26] = organism: Mus musculus; assay: Effect of compound on Spleen to body weight ratios in mice at low dose; format: functional; summary of the method: as §2
Mus musculus [27] = organism: Mus musculus; assay: Alopecia in mice observed at mid dose 1 with Hypervitaminosis; 1/16; format: functional, organism-based
Mus musculus [28] = organism: Mus musculus; assay: Enlarged lymph in gross pathological observations in mice with hypervitaminosis A at mid dose 1 with gross observations/total number of mice in group; 0/16; format: functional, organism-based
Mus musculus [29] = organism: Mus musculus; assay: Effect of compound on serum Alkaline phosphatase levels in mice at mid dose 1 on day 29; format: functional
Summary of the method: (§4)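 Male B6D2F1 mice dosed daily by oral gavage in corn oil at low, mid 1, mid 2 or high dose. Blood sampled on set days (8, 29, 36, 65) for clinical chemistry, serum alkaline phosphatase and triglycerides. Group mean ± SD reported as % relative to vehicle 1; significance p < 0.05 versus corn oil vehicle.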

Mus musculus [30] = organism: Mus musculus; assay: Avoiding pressure on limbs in mice at high dose with Hypervitaminosis; 0/16; format: functional, organism-based; settings: Limb
Mus musculus [31] = organism: Mus musculus; assay: Effect of compound on thymus to body weight ratios in mice at high dose on day 65; all the animals died by day 65; format: functional, organism-based; summary of the method: as §3
Mus musculus [32] = organism: Mus musculus; assay: Enlarged spleen in Gross pathological observations in mice with hypervitaminosis A at mid dose 1 with gross observations/total number of mice in group; 5/16; format: functional, organism-based
Mus musculus [33] = organism: Mus musculus; assay: Compound toxicity determined by total dose to termination (day 25/65) in low dose; format: functional
Summary of the method: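 Male B6D2F1 mice given daily oral gavage in corn oil; dosages increased during the study (day 30 or day 51 depending on compound). Cumulative dose in mg/kg administered up to termination (day 65, or day 25 for TTNPB 0.01/0.05 mg/kg/day groups).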

Mus musculus [34] = organism: Mus musculus; assay: Compound toxicity determined by total dose to termination (day 25/65) in mid dose 2; format: functional
Mus musculus [35] = organism: Mus musculus; assay: Enlarged lymph in gross pathological observations in mice with hypervitaminosis A in mice at high dose with gross observations/total number of mice in group; 8/16; format: functional, organism-based
Mus musculus [36] = organism: Mus musculus; assay: Effect of compound on white blood cells levels in mice at mid dose 2 on day 8; format: functional
Summary of the method: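 Male B6D2F1 mice were gavaged daily with compound in corn oil at low, mid 1, mid 2 or high dose. Serum triglycerides and circulating white blood cells were measured on the stated day (8, 29, 36, 65). Values are group mean ± SD expressed as % relative to corn-oil vehicle, with significance at p ≤ 0.05.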

Mus musculus [37] = organism: Mus musculus; assay: Effect of compound on right testicle to body weight ratios in mice at high dose on day 65; all the animals died by day 65; format: functional, organism-based; summary of the method: as §2
Mus musculus [38] = organism: Mus musculus; assay: Effect of compound on serum Alkaline phosphatase levels in mice at low dose on day 36; format: functional; summary of the method: as §4
Mus musculus [39] = organism: Mus musculus; assay: Effect of compound on serum Alkaline phosphatase levels in mice at mid dose 1 on day 36; format: functional; summary of the method: as §4
Mus musculus [40] = organism: Mus musculus; assay: Enlarged lymph in gross pathological observations in mice with hypervitaminosis A at low dose with gross observations/total number of mice in group; 6/16; format: functional, organism-based
Mus musculus [41] = organism: Mus musculus; assay: Enlarged spleen in Gross pathological observations in mice with hypervitaminosis A at high dose with gross observations/total number of mice in group; 4/16; format: functional, organism-based

Question: CC(/C=C/C=C(\C)c1ccc2c(c1)C(C)(C)CCO2)=C\C(=O)O was tested. Which Mortality (Mus musculus [1]) did it give?
Answer: Its Mortality is 0 day of death.

Question: And the Activity (Mus musculus [2])?
Answer: The Activity was “Weak activity”.

Question: What about the Activity (Mus musculus [3]) of the same compound?
Answer: The Activity was “inactive”.

Question: What about the Activity (Mus musculus [4]) of the same compound?
Answer: Its Activity is “inactive”.

Question: And the Activity (Mus musculus [5])?
Answer: The Activity was “inactive”.

Question: And the Activity (Mus musculus [6])?
Answer: The Activity was “Weak activity”.

Question: What about the Activity (Mus musculus [7]) of the same compound?
Answer: Its Activity is “inactive”.

Question: And the Mortality (Mus musculus [8])?
Answer: Its Mortality is 0 day of death.

Question: And the Activity (Mus musculus [9])?
Answer: The Activity was “inactive”.

Question: Which Activity (Mus musculus [10]) does the source give for C/C(=C\c1ccc(C(=O)O)cc1)c1ccc2c(c1)C(C)(C)CCC2(C)C here?
Answer: The Activity was “Toxic”.

Question: And the Activity (Mus musculus [11])?
Answer: The Activity was “Toxic”.

Question: What about the Activity (Mus musculus [12]) of the same compound?
Answer: Its Activity is “inactive”.

Question: What about the Activity (Mus musculus [13]) of the same compound?
Answer: The Activity was “Toxic”.

Question: And the Activity (Mus musculus [14])?
Answer: The Activity was “Toxic”.

Question: And the Activity (Mus musculus [15])?
Answer: The Activity was “Toxic”.

Question: And the Activity (Mus musculus [16])?
Answer: Its Activity is “Toxic”.

Question: What about the Activity (Mus musculus [17]) of the same compound?
Answer: Its Activity is 0.1.

Question: And the Activity (Mus musculus [18])?
Answer: Its Activity is “Toxic”.

Question: And the Activity (Mus musculus [19])?
Answer: Its Activity is “inactive”.

Question: And the Activity (Mus musculus [20])?
Answer: Its Activity is “Weak activity”.

Question: And the Activity (Mus musculus [21])?
Answer: Its Activity is 3.3.

Question: And the Activity (Mus musculus [22])?
Answer: The Activity was “inactive”.

Question: And the Activity (Mus musculus [23])?
Answer: The Activity was “Toxic”.

Question: What does the source list for CC(/C=C/C=C(\C)c1ccc2c(c1)C(C)(C)CCS2)=C\C(=O)O?
Answer: Activity (Mus musculus [24]): inactive; Activity (Mus musculus [25]): inactive; Activity (Mus musculus [26]): 2.1; Activity (Mus musculus [27]): inactive; Activity (Mus musculus [28]): inactive; Activity (Mus musculus [29]): 135.8; Activity (Mus musculus [30]): inactive

Question: How did the Activity (Mus musculus [31]) turn out when C/C(=C\c1ccc(C(=O)O)cc1)c1ccc2c(c1)C(C)(C)CCO2 was run?
Answer: The Activity was “Toxic”.

Question: And the Activity (Mus musculus [32])?
Answer: The Activity was “Weak activity”.

Question: And the Total dose (Mus musculus [33])?
Answer: Its Total dose is 147.1 mg/kg.

Question: What about the Total dose (Mus musculus [34]) of the same compound?
Answer: The Total dose was 588.4 mg/kg.

Question: And the Activity (Mus musculus [35])?
Answer: The Activity was “Weak activity”.

Question: And the Activity (Mus musculus [36])?
Answer: The Activity was 5.26.

Question: What about the Activity (Mus musculus [37]) of the same compound?
Answer: The Activity was “Toxic”.

Question: What about the Activity (Mus musculus [38]) of the same compound?
Answer: Its Activity is 77.4.

Question: And the Activity (Mus musculus [39])?
Answer: Its Activity is 81.5.

Question: What about the Activity (Mus musculus [40]) of the same compound?
Answer: Its Activity is “Weak activity”.

Question: What about the Activity (Mus musculus [41]) of the same compound?
Answer: Its Activity is “Weak activity”.
